We go through one compound from article PMC2873867 (Journal of inorganic biochemistry, 2009).

The target in one test is T1, LYP C129S (Homo sapiens, UniProt Q9Y2R2, C129S).
T1 sequence (Q9Y2R2 24-289 C129S limits assumed): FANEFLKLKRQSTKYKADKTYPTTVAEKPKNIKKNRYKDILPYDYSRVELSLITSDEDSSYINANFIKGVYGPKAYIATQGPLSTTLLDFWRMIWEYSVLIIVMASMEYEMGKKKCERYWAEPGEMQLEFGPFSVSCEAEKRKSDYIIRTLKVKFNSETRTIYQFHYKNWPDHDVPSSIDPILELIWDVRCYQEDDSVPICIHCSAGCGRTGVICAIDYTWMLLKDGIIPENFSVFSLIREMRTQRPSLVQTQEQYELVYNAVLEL
Put plainly: Enzyme inhibition assay. Format: biochemical. Conditions: 5 nM enzyme, 1.5 μM DiFMUP. An outline of the steps:
(§1)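 Single-mutant catalytic domains (C129S or C231S) at 5 nM final, each activated 30 min with 0.1 mM DTT. Triplicate kinetic fluorescence (360/455 nm, every 60 s, 30 min), averaged, converted to DiFMU by standard curve.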

Another test concerns the target T2, LYP C231S (Homo sapiens, UniProt Q9Y2R2, C231S).
T2 sequence (Q9Y2R2 24-289 C231S limits assumed): T1 sequence (Q9Y2R2 24-289 C129S limits assumed) with S106C, C208S
Put plainly: Enzyme inhibition assay. Conditions: 5 nM enzyme, 1.5 μM DiFMUP. Format: biochemical. An outline of the steps: as §1

Test [1] concerns the target T3, LYP C129/231S (Homo sapiens, UniProt Q9Y2R2, C129S/C231S).
T3 sequence (Q9Y2R2 24-289 C129S/C231S limits assumed): T1 sequence (Q9Y2R2 24-289 C129S limits assumed) with C208S
Put plainly: Enzyme inhibition assay. The test is classed as biochemical. An outline of the steps:
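LYP C129S/C231S catalytic domain at 20 nM final, preactivated with 0.1 mM DTT for 1 h. Test compound and 1.5 μM DiFMUP added in DMSO (5% final). Fluorescence (ex 360/em 455 nm) read every 60 s for 30 min, in triplicate, averaged, converted to DiFMU via standard curve.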

Test [2] has as its target T4, LYP (Homo sapiens, UniProt Q9Y2R2).
T4 sequence (Q9Y2R2 24-289 limits assumed): T1 sequence (Q9Y2R2 24-289 C129S limits assumed) with S106C
As to the kind of experiment: Mode of inhibition assay. The test is classed as biochemical. An outline of the steps: (§2)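 Catalytic domains (LYP and PTP-PEST 5 nM; LYP C129/231S 20 nM) in pH 6.5 Tris/NaCl/EDTA/DTT/Brij 35 buffer at room temperature. Activity measured across a series of DiFMUP concentrations with no test compound or several fixed test compound concentrations, triplicate at each substrate level. Reciprocal rate plotted against reciprocal substrate concentration for each inhibitor level (Lineweaver–Burk).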

In test [3] the target is T5, PTP-PEST (Homo sapiens, UniProt Q05209).
T5 sequence (Q05209 28-293 limits assumed): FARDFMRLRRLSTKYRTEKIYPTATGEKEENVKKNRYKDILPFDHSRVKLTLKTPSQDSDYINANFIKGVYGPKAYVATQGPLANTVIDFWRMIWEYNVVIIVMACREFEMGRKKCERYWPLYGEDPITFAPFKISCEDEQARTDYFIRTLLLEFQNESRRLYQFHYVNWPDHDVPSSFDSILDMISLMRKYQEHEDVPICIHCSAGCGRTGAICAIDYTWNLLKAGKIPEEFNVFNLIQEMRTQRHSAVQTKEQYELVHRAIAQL
Put plainly: Mode of inhibition assay. The test is classed as biochemical. An outline of the steps:
as §2

For test [4], the target named is T3, LYP C129/231S. As to the kind of experiment: Mode of inhibition assay. Format: biochemical. An outline of the steps:
as §2

For the next test, the system named is Jurkat TAg cells. As to the kind of experiment: Inhibition studies with JTAg cells. Conditions: 50 μM, 1 h, western blot. The test is classed as cell-based. An outline of the steps:
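Jurkat TAg cells kept in log growth in supplemented RPMI 1640 (10% FBS). 20×10^6 cells treated for 1 h at room temperature with 50 μM test compound or DMSO (<2%), then split and stimulated 2 min with C305 hybridoma supernatant or left unstimulated. NP-40 lysates, Bradford-normalised, run on 10% SDS–PAGE. Blots probed for pLck Y394/Y505, pZAP-70 Y319 and pERK against total-protein controls, developed by ECL.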
On the technique in general: Immunoblotting shows a protein as a band on a membrane.

Test [5] has as its target T4, LYP. Conditions: wild-type LYP; cited from earlier work.
The target of test [6] is T5, PTP-PEST. Conditions: cited from earlier work.
Another test relates to HePTP. Conditions: cited from earlier work.
For a further test, the system named is CD45. Conditions: cited from earlier work.
The mark [7] stands for this setting: read-out: Calculated Ki, from Lineweaver-Burk data.
The mark [8] stands for this setting: read-out: Estimated Ki from Dixon plot, Ki = -intersection point.

Usually IC50 stands for the point on the concentration scale where inhibition reaches its midpoint. As usually defined, the Ki is a dissociation constant, usually derived from enzyme kinetics or from competition with a known ligand.

Residue numbers refer to the chain shown, from its start. Where two headings read alike, the source gives them in different places.

Take `N#CCC[PH](CCC#N)([Au][Cl])c1ccccc1` [Complex 1, bis(cyanoethyl)phenylphosphine–Au(I)–Cl]: the IC50 against LYP C129S was 4 ± 0.2 µM; on LYP C231S, 4 ± 0.8 µM; at LYP C129/231S [1] (LYP C129/231S, 20 nM enzyme, 1.5 μM DiFMUP), 40 ± 4 µM; on LYP [5] it was 3.5 ± 0.1 µM; at PTP-PEST [6], more than 80 µM; in the test with HePTP, more than 50 µM. Moreover, the 50% inhibitory concentration (IC50) in the test with CD45 was more than 70 µM. The “IC50 of LYP C129/231S relative to wild-type LYP and single mutants” value against LYP C129/231S [1] (fold higher) is reported as “roughly 10 fold”. The Mode of inhibition entry is reported as “competitive inhibition” at LYP [2] (Lineweaver-Burk plot), “competitive inhibition” at PTP-PEST [3] (Lineweaver-Burk plot) and “mixed-type inhibition” at LYP C129/231S [4] (Lineweaver-Burk plot). For the same compound, the Ki is 2.38 ± 1.1 µM on LYP [2] (setting [7]); approximately 1.2 µM at LYP [2] (setting [8]); 53.3 ± 16.3 µM at PTP-PEST [3] (setting [7]); approximately 80 µM on PTP-PEST [3] (setting [8]); 58.6 ± 5.3 µM at LYP C129/231S [4] (setting [7]); approximately 70 µM at LYP C129/231S [4] (setting [8]). In addition, the “Phosphorylation of Lck at Y505 (cellular CD45 inhibition)” value in the test on Jurkat TAg cells (JTAg cells) was “no change in phosphorylation levels at position Y505”. In addition, the “Phosphorylation of ERK1/2” value with Jurkat TAg cells (TCR stimulated JTAg cells) is recorded as “increased phosphorylation levels”. The “Phosphorylation of Lck at Y394 (cellular LYP inhibition)” value in the test with Jurkat TAg cells (TCR stimulated JTAg cells) is reported as “increase in phosphorylation at Y394”. The “Phosphorylation of ZAP-70” value in the test on Jurkat TAg cells (TCR stimulated JTAg cells) is “increased phosphorylation levels”.
